From the M2OR odorant receptor database
Changes are numbered by the printed parent chain.

Experiments:
Conditions in all cases: stereoisomer not certain
OR4N4 (Homo sapiens) = target: T1, OR4N4 (Homo sapiens) (UniProt Q8N0Y3)
T1 sequence (whole entry): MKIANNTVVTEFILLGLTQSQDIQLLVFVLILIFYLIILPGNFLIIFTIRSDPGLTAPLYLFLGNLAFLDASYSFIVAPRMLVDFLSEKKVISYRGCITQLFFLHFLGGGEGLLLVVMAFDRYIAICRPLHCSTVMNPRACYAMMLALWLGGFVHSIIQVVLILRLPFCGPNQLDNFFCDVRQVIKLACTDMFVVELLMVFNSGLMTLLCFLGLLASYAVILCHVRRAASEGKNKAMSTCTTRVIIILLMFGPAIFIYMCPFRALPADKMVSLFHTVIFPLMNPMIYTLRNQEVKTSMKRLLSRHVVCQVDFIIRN
How it was run: (§1)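 Each entry records the cell line, G-protein, co-transfected protein and tags used. Methods varied with the source, often transient luciferase assays in mammalian cell lines. A receptor–molecule pair is called responsive (active) if the original authors judged its signal statistically different from baseline and non-responsive (inactive) otherwise.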

OR4N5 (Homo sapiens) = target: T2, OR4N5 (Homo sapiens) (UniProt Q8IXE1)
T2 sequence (whole entry): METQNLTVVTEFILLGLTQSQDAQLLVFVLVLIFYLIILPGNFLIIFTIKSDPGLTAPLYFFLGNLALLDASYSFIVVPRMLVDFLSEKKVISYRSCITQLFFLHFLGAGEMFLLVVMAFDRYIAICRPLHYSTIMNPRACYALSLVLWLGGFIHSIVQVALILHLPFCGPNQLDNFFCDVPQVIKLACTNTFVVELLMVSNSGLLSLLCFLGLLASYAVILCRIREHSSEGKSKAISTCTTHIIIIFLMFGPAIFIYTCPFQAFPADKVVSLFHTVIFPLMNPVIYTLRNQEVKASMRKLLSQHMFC
How it was run: as §1

OR4P4 (Homo sapiens) = target: T3, OR4P4 (Homo sapiens) (UniProt Q8NGL7)
T3 sequence (whole entry): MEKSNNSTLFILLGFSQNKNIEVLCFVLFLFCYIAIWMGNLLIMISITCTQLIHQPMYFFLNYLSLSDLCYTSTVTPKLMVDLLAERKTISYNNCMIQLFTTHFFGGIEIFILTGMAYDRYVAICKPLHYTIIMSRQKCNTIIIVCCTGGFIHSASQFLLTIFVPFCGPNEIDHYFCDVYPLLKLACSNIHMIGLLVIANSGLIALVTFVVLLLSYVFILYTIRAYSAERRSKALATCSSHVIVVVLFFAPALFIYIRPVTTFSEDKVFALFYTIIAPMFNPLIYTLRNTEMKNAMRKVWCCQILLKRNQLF
How it was run: as §1

OR4Q3 (Homo sapiens) = target: T4, OR4Q3 (Homo sapiens) (UniProt Q8NH05)
T4 sequence (whole entry): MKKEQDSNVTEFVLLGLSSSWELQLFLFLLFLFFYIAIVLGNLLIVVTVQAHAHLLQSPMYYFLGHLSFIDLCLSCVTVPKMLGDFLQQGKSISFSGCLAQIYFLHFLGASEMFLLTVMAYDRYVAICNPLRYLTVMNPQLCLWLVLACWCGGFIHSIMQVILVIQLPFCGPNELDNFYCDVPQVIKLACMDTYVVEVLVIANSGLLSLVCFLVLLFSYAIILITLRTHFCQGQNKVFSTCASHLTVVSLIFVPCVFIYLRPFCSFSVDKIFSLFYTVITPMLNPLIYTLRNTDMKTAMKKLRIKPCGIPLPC
How it was run: as §1

OR4S1 (Homo sapiens) = target: T5, OR4S1 (Homo sapiens) (UniProt Q8NGB4)
T5 sequence (whole entry): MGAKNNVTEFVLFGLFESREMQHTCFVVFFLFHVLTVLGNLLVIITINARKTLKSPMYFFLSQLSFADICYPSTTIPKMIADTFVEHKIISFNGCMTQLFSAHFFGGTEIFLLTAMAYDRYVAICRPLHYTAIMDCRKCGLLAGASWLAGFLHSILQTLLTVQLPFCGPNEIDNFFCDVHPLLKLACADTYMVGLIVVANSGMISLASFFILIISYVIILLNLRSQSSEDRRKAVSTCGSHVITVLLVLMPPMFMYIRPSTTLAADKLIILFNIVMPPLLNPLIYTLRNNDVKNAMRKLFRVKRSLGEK
How it was run: as §1

OR4S2 (Homo sapiens) = target: T6, OR4S2 (Homo sapiens) (UniProt Q8NH73)
T6 sequence (whole entry): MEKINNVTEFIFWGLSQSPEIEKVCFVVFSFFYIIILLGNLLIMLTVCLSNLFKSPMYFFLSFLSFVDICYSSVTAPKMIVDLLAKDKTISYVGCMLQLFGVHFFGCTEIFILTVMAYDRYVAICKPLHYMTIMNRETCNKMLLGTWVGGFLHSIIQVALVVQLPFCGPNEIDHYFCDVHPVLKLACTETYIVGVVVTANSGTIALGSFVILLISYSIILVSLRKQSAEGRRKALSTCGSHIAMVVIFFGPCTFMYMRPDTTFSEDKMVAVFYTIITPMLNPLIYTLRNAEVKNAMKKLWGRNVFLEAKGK
How it was run: as §1

OR4X1 (Homo sapiens) = target: T7, OR4X1 (Homo sapiens) (UniProt Q8NH49)
T7 sequence (whole entry): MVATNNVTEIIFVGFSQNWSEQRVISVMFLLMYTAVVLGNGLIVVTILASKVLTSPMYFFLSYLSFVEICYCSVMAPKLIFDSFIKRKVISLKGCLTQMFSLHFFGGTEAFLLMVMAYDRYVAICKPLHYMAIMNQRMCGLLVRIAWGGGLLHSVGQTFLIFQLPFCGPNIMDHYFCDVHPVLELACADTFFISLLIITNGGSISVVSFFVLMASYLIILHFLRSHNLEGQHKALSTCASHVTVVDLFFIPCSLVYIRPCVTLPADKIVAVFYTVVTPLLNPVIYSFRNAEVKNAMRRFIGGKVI
How it was run: as §1

OR4X2 (Homo sapiens) = target: T8, OR4X2 (Homo sapiens) (UniProt Q8NGF9)
T8 sequence (whole entry): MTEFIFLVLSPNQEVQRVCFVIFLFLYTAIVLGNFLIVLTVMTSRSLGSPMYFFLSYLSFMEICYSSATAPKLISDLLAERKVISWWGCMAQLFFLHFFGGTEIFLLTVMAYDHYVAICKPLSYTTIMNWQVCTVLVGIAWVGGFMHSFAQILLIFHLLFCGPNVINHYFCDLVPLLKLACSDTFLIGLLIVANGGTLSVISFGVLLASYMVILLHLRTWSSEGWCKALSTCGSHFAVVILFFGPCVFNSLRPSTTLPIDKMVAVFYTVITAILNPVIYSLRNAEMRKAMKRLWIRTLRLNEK
How it was run: as §1

OR51A2 (Homo sapiens) = target: T9, OR51A2 (Homo sapiens) (UniProt Q8NGJ7)
T9 sequence (whole entry): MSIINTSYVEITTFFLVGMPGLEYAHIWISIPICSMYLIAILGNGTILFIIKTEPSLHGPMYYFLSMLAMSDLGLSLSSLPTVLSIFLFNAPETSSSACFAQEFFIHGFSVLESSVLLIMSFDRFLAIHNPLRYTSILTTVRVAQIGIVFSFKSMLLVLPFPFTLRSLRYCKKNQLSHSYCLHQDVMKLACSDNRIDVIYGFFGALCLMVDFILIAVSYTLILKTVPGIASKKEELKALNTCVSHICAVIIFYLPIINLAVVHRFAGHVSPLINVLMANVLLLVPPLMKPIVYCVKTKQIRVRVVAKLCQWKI
How it was run: as §1

OR51A4 (Homo sapiens) = target: T10, OR51A4 (Homo sapiens) (UniProt Q8NGJ6)
T10 sequence (whole entry): T9 sequence (whole entry) with G59E, T94I, S97N, S167N, P227L, E235Q, G267R, M288T, K289N, W311R
How it was run: as §1

OR51A7 (Homo sapiens) = target: T11, OR51A7 (Homo sapiens) (UniProt Q8NH64)
T11 sequence (whole entry): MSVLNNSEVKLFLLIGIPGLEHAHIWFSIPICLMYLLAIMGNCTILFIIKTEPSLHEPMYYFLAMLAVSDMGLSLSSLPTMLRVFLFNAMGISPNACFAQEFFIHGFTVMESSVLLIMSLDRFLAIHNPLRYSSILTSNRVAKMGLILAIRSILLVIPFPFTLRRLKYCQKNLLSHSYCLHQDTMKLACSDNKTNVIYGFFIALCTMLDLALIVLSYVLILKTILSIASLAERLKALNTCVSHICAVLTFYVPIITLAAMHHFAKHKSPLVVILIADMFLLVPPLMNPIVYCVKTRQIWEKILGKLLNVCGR
How it was run: as §1

OR51B2 (Homo sapiens) = target: T12, OR51B2 (Homo sapiens) (UniProt Q9Y5P1)
T12 sequence (whole entry): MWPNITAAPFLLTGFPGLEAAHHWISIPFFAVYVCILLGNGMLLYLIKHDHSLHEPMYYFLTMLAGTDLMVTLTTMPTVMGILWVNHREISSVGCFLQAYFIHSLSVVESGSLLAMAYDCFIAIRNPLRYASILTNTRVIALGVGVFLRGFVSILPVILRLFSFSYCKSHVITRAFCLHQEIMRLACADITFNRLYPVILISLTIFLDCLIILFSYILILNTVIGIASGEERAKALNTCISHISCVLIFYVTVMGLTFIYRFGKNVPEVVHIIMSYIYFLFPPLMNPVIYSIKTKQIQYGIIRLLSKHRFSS
How it was run: as §1

OR51B4 (Homo sapiens) = target: T13, OR51B4 (Homo sapiens) (UniProt Q9Y5P0)
T13 sequence (whole entry): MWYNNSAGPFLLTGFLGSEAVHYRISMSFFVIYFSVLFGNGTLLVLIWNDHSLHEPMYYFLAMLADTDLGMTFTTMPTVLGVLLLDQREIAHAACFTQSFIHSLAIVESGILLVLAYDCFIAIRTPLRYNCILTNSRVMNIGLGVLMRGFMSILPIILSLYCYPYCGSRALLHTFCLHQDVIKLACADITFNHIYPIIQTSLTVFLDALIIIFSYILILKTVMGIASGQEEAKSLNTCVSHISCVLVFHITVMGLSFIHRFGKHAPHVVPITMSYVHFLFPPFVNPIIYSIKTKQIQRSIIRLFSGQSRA
How it was run: as §1

OR51B5 (Homo sapiens) = target: T14, OR51B5 (Homo sapiens) (UniProt Q9H339)
T14 sequence (whole entry): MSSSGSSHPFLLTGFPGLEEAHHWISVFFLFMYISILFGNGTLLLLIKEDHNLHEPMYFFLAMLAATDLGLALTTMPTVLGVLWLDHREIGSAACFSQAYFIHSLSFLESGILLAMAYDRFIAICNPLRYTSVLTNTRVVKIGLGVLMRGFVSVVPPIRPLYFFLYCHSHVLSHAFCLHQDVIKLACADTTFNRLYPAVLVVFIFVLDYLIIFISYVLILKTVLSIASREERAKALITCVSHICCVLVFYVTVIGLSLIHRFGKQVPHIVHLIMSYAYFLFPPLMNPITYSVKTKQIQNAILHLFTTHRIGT
How it was run: as §1

OR51B6 (Homo sapiens) = target: T15, OR51B6 (Homo sapiens) (UniProt Q9H340)
T15 sequence (whole entry): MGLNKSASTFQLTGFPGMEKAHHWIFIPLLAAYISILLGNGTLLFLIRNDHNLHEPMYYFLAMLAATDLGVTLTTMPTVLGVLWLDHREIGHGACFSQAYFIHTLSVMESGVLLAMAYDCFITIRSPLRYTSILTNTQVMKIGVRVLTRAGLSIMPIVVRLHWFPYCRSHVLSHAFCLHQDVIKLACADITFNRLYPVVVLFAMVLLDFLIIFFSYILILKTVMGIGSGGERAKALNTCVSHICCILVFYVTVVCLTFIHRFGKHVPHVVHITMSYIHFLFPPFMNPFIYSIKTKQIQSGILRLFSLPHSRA
How it was run: as §1

OR4N2 = test system: T16, OR4N2
T16 sequence (whole entry): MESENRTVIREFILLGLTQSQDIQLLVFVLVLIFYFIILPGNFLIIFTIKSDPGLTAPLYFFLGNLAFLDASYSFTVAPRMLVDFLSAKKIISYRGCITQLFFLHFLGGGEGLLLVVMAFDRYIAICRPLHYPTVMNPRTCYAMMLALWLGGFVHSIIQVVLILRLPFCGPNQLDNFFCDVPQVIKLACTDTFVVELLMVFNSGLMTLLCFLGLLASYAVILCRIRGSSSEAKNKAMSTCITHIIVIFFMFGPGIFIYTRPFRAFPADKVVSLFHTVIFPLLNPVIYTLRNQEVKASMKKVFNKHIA
How it was run: as §1

OR4Q3 T135A = test system: T17, OR4Q3 T135A
T17 sequence (whole entry): T4 sequence (whole entry) with T135A
How it was run: as §1

Measured: odorant receptor agonist call

CCCCCC(=O)C(C)C(C)=O (centres undefined)
inactive: OR4N4 (Homo sapiens) | OR4N5 (Homo sapiens) | OR4P4 (Homo sapiens) | OR4Q3 (Homo sapiens) | OR4S1 (Homo sapiens) | OR4S2 (Homo sapiens) | OR4X1 (Homo sapiens) | OR4X2 (Homo sapiens) | OR51A2 (Homo sapiens) | OR51A4 (Homo sapiens) | OR51A7 (Homo sapiens) | OR51B2 (Homo sapiens) | OR51B4 (Homo sapiens) | OR51B5 (Homo sapiens) | OR51B6 (Homo sapiens)

CC1=C(O)C(=O)C(C)O1 (centres undefined)
inactive: OR4N2 | OR4N4 (Homo sapiens) | OR4N5 (Homo sapiens) | OR4P4 (Homo sapiens) | OR4Q3 (Homo sapiens) | OR4Q3 T135A | OR4S1 (Homo sapiens) | OR4S2 (Homo sapiens) | OR4X1 (Homo sapiens) | OR4X2 (Homo sapiens) | OR51A2 (Homo sapiens) | OR51A4 (Homo sapiens) | OR51A7 (Homo sapiens) | OR51B2 (Homo sapiens) | OR51B4 (Homo sapiens) | OR51B5 (Homo sapiens) | OR51B6 (Homo sapiens)

CC1=C(O)C(=O)OC1C (centres undefined)
inactive: OR4N2 | OR4N4 (Homo sapiens) | OR4N5 (Homo sapiens) | OR4P4 (Homo sapiens) | OR4Q3 (Homo sapiens) | OR4Q3 T135A | OR4S1 (Homo sapiens) | OR4S2 (Homo sapiens) | OR4X1 (Homo sapiens) | OR4X2 (Homo sapiens) | OR51A2 (Homo sapiens) | OR51A4 (Homo sapiens) | OR51A7 (Homo sapiens) | OR51B2 (Homo sapiens) | OR51B4 (Homo sapiens) | OR51B5 (Homo sapiens) | OR51B6 (Homo sapiens)
